Source: ChEMBL document CHEMBL1153397, “Argifin; efficient solid phase total synthesis and evaluation of analogues of acyclic peptide” (Bioorg Med Chem, 2009)
*1 amine or outer side, *2 acyl side, *3 side chain or, on linkers, in order; H or OH if unused. Where a SMILES comes first, the peptide text is derived from it. Side-chain parts run from the residue outwards. [ ]: non-standard residue; d: D form. The star is where a group is joined. NMeF = CN[C@@H](Cc1ccccc1)C(=O)O; CO = O=C([*:1])[*:2]; OAll = C=CCO*

Assays:
Chitinase B = target: T1, Chitinase B (Serratia marcescens, UniProt P11797); assay: Displacement of 4-methylumbelliferydiacetyl-chitobiose from Serratia marcescens ChiB
T1 sequence (P11797 whole entry): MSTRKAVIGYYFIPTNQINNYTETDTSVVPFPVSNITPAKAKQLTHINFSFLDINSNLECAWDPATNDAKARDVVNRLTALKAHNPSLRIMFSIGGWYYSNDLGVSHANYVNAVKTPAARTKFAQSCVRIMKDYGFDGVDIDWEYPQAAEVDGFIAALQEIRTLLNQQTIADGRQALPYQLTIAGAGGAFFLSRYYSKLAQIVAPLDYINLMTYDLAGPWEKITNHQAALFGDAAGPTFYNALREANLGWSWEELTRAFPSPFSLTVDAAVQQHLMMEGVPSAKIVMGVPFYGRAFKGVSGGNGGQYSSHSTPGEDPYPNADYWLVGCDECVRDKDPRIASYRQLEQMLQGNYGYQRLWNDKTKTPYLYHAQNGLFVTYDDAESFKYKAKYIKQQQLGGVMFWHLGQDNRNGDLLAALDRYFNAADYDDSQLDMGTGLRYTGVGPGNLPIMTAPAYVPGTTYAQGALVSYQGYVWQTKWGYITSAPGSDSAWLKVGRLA
Method in brief: (§1)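 Crude S. marcescens chitinase diluted in 0.1 M phosphate pH 7.0 (ChiA x10, ChiB x40, ChiC1 x4) was mixed with inhibitor in MeOH, buffer and 80 μM (solution added) 4-MU-(GlcNAc)2, then incubated 5 min. Fluorescence (ex 355/em 460 nm) was read every 60 s. The 4-methylumbelliferone production rate was corrected for each inhibitor's quenching using inhibitor plus 4MU mixtures. IC50 came from sigmoidal dose-response fits.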

Chitinase A = Chitinase A (Serratia marcescens, UniProt P07254); assay: Displacement of 4-methylumbelliferydiacetyl-chitobiose from Serratia marcescens ChiA; method in brief: as §1
Sequence of Chitinase A (P07254 whole entry): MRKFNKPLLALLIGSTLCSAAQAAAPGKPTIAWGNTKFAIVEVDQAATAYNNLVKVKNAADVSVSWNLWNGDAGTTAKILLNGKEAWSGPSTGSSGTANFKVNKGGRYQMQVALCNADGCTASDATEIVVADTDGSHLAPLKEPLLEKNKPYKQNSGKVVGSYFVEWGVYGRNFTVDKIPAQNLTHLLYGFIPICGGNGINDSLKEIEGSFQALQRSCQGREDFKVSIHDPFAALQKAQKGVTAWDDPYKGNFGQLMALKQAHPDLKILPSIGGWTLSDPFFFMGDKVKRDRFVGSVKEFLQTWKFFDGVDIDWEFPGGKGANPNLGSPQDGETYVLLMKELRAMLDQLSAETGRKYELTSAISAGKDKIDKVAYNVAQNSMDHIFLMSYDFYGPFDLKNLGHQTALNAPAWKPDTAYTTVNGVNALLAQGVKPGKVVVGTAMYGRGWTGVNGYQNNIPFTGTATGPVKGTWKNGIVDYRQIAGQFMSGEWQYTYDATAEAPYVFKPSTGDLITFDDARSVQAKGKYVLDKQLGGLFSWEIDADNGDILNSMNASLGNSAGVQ

Chitinase C1 = target: T2, Chitinase C1 (Serratia marcescens, UniProt Q700B8); assay: Displacement of 4-methylumbelliferydiacetyl-chitobiose from Serratia marcescens ChiC; method in brief: as §1
T2 sequence (Q700B8 whole entry): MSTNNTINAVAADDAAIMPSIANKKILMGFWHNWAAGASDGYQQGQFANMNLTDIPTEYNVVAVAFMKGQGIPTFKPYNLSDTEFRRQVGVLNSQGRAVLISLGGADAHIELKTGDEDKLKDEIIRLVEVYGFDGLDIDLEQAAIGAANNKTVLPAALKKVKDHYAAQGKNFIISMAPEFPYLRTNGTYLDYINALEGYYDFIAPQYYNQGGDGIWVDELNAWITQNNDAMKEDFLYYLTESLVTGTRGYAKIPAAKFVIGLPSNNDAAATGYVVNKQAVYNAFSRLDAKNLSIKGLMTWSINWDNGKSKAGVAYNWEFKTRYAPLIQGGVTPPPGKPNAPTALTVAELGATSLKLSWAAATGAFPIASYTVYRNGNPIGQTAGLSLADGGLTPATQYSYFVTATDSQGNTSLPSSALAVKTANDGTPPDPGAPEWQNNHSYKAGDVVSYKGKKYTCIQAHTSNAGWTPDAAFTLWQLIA

Compound	IC50 (Chitinase B) [µM]	IC50 (Chitinase A) [µM]	IC50 (Chitinase C1) [µM]
C=CCOC(=O)C[C@H](NC(=O)[C@H](Cc1ccccc1)N(C)C(=O)[C@H](CCCNC(=N)NC(=O)NC)NC(=O)[C@@H](C)NC(C)=O)C(=O)O	0.091	0.025	> 30
CNC(=O)NC(=N)NCCC[C@H](NC(C)=O)C(=O)N(C)[C@@H](Cc1ccccc1)C(=O)O	3.7	0.75	> 30
CNC(=O)NC(=N)NCCC[C@H](NC(C)=O)C(=O)O	260	31	> 30
CNC(=O)NC(=N)NCCC[C@@H]1NC(=O)[C@@H](C)NC(=O)C[C@@H](C(=O)O)NC(=O)C[C@@H](C(=O)O)NC(=O)[C@H](Cc2ccccc2)N(C)C1=O [ARGIFIN]	6.4	0.025	> 30
CNC(=O)NC(N)=NCCC[C@H](NC(=O)[C@@H](C)NC(=O)[C@H](CC(=O)O)NC(C)=O)C(=O)O	110	32	> 30
CNC(=O)NC(=N)NCCC[C@H](NC(=O)[C@@H](C)NC(=O)[C@H](CC(=O)O)NC(C)=O)C(=O)N(C)[C@@H](Cc1ccccc1)C(=O)O	30	8.4	> 30
CNC(=O)NC(N)=NCCC[C@H](NC(=O)[C@@H](C)NC(C)=O)C(=O)O	64	6.6	> 30
CNC(=O)NC(=N)NCCC[C@H](NC(=O)[C@@H](C)NC(C)=O)C(=O)N(C)[C@@H](Cc1ccccc1)C(=O)O	2.7	0.09	> 30
C=CCOC(=O)C[C@H](NC(=O)[C@H](Cc1ccccc1)N(C)C(=O)[C@H](CCCN=C(N)NC(=O)NC)NC(=O)[C@@H](C)NC(=O)[C@H](CC(=O)O)NC(C)=O)C(=O)O	1	1.1	> 30
C=CCOC(=O)C[C@H](NC(=O)[C@H](Cc1ccccc1)N(C)C(=O)[C@H](CCCNC(=N)NC(=O)NC)NC(C)=O)C(=O)O (Ac-Arg([CO-NHMe])-[NMeF]-Asp(OAll)-OH)	0.13	0.14	> 30
